Source: PMC9582731 (RSC Advances, 2022)

Columns and labels:
in vitro = type: cell-based; conditions: mouse
[1] = test system: acetic acid-induced writhing in mice; experiment: Acetic acid-induced writhing analgesic test; type: in vivo; conditions: 3 days, acetic acid i.p., Kunming mice
[2] = test system: λ-carrageenan-induced mouse paw edema; experiment: λ-carrageenan-induced mouse paw edema test; type: in vivo; conditions: 10 mg kg^−1 i.g., 2 h before λ-carrageenan, at 2–6 h, ICR mice
Outline: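 Test compound given at a low and a high dose, alongside a blank group, a carrageenan-only model group and an indomethacin positive-control group; paw swelling induced with λ-carrageenan.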

[3] = test system: λ-carrageenan-induced paw edema tissue; experiment: H&E histological examination of paw edema tissue; type: in vivo, mice; conditions: treated animals vs λ-carrageenan model group
Outline: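 Mice given λ-carrageenan to induce paw edema. Groups: blank, model, indomethacin (positive control), and test compound at low and high dose. Paw tissue was examined by H&E staining for histological change or by immunohistochemical staining for TNF-α, including bone.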

| SMILES | IC50 (in vitro) | Effect on number of writhes ([1]; 200 mg kg^−1 i.g.) | Effect on number of writhes ([1]; 19.5 mg kg^−1 i.g.) | Effect on paw edema [2] | Histological change of paw biopsies (H&E) [3] |
| --- | --- | --- | --- | --- | --- |
| COC1=C[C@@H]2[C@@H]3Cc4ccc(OC)c(O)c4[C@]2(CCN3C)CC1=O [SIN, Sinomenine] | > 100 µM | almost no analgesic effects | – | – | – |
| O=C(O)Cc1ccccc1Nc1c(Cl)cccc1Cl [Voltaren] | – | – | reduce the number of writhes considerably | – | – |
| COc1ccc2c(c1)c(CC(=O)O)c(C)n2C(=O)c1ccc(Cl)cc1 [Indo, indomethacin] | > 100 µM | – | – | significantly inhibited the development of edema | a reduction in the λ-carrageenan-induced inflammatory response |
